# Test: Toxicity liver stage against HepG2, at 10uM
# Format: cell-based
# Design: test concentration 10 uM, cell line HepG2-A16-CD81EGFP
# Conditions: human, HepG2-A16-CD81EGFP cells; read-out: INHIBITION
# How it was run: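 Uninfected HepG2-A16-CD81EGFP cells, 3 × 10^3 per well, 1536-well, plated on prespotted compound at 10 μM final, parasite-free screening media added to match infected plates; puromycin 10 μM positive, DMSO 0.5% negative; run in parallel with 48 h PbLuc assay at 37 °C, 5% CO2; viability by CellTiter-Glo luminescence, normalized to controls.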
smiles,measurement,value
CC1=C[C@@H](CC#N)[C@H](C(C)C)C[C@H]1CC(=O)N1CCN(C)CC1,cytotoxicity at 10 µM,-4.42%
Cc1nn(CCC#N)c(C)c1[C@@H]1C=C[C@@H](NCc2cccc(Cl)c2)C1,cytotoxicity at 10 µM,-1.45%
CC(C)c1noc(-c2cccc(OCC(N)=O)c2)n1,cytotoxicity at 10 µM,-7.39%
CC1(C)OCC(CNC(=O)c2cnn(-c3cccc(Cl)c3Cl)c2N)O1 (stereo unspecified),cytotoxicity at 10 µM,1.93%
Cc1ccc(NC(=O)NCC2(O)CCCC2)cc1C,cytotoxicity at 10 µM,-6.8%
Cc1ccccc1CNC(=O)N1CC[C@@H]2CN(C)S(=O)(=O)[C@@H]2CC1,cytotoxicity at 10 µM,-0.39%
CCOc1ncnc2c1CCN(C(=O)c1cnccn1)CC2,cytotoxicity at 10 µM,-6.13%
CNC(=O)N1CCc2cc(C(=O)NCC3CC3)c(NC(C)C)nc2CC1,cytotoxicity at 10 µM,2.02%
CC1CCc2nc(O)c(C(=O)NCc3cccc(F)c3)cc2C1 (stereo unspecified),cytotoxicity at 10 µM,3.43%
CCOc1ccc(C(=O)Nc2ccn(CC)n2)cc1,cytotoxicity at 10 µM,3.16%
CNC(=O)c1cnn2c(C3CCCN3)ccnc12 (stereo unspecified),cytotoxicity at 10 µM,8.88%
COc1ccccc1NC(=O)c1[nH]nc(C(C)C)c1Br,cytotoxicity at 10 µM,8.24%
CC(C)c1nnc(CN2CC(n3cccn3)C2)o1,cytotoxicity at 10 µM,-149%
CS(=O)(=O)c1ccc(NC(=O)NCCC2=CCCCC2)cc1,cytotoxicity at 10 µM,-0.529%
NC(=O)C(NC1CCN(Cc2ccc(F)cc2)CC1)c1ccccc1 (stereo unspecified),cytotoxicity at 10 µM,-5.4%
NC(=O)CCn1ccc(NCc2cc(F)ccc2Br)n1,cytotoxicity at 10 µM,-1.91%
Cc1cnn(CC(C)NCC(=O)Nc2ccc(Cl)cn2)c1 (stereo unspecified),cytotoxicity at 10 µM,6.05%
CN(CC(=O)NC(C)(C)C)C(=O)c1cccn1CCc1ccccc1,cytotoxicity at 10 µM,6.1%
Cc1ccc(-c2csc(-c3cccc(C(=O)O)c3)n2)cc1,cytotoxicity at 10 µM,3.21%
COc1ccccc1OCCNC(=O)NCC(C)C,cytotoxicity at 10 µM,7.54%
CC1CCN(C(=O)c2occc2COc2cccc(C#N)c2)CC1,cytotoxicity at 10 µM,0.106%
Cc1nc(COc2ccc(OCC(N)=O)cc2)oc1C,cytotoxicity at 10 µM,4.68%
CCOC(=O)c1cnn(-c2cc(C)ccn2)c1N,cytotoxicity at 10 µM,11.3%
O=C(Cn1cc(Cl)cn1)Nc1ccc2c(c1)OCCCO2,cytotoxicity at 10 µM,4.98%
Cc1c(C(=O)NC2=NCCS2)cnn1-c1ccc(Br)cc1,cytotoxicity at 10 µM,-0.647%
O=C(CNC(=O)c1ccoc1)NCCOc1ccc2c(c1)CCC2,cytotoxicity at 10 µM,-7.98%
Cc1c(Cl)cccc1NC(=O)CCNc1ccc(C#N)cn1,cytotoxicity at 10 µM,-0.106%
Cc1nsc(N2CCN(CC(=O)NCc3cccnc3)CC2)n1,cytotoxicity at 10 µM,-4.52%
COC(=O)N1CCC(Nc2cccc(F)c2C(C)=O)C1 (stereo unspecified),cytotoxicity at 10 µM,11.2%
Cc1ccc(C(=O)NCCNC(=O)c2cncnc2C(C)C)cc1F,cytotoxicity at 10 µM,9.52%
COc1ccc(OC)c(C(O)CN2CCN(C3CCCC3)CC2)c1 (stereo unspecified),cytotoxicity at 10 µM,6.81%
COC(=O)C1CN(CC(=O)Nc2cccc(OC)c2)c2ccccc21 (stereo unspecified),cytotoxicity at 10 µM,11.1%
Cc1nn(C)c(N2CCOCC2)c1CNCC1CCCN1C (stereo unspecified),cytotoxicity at 10 µM,-1.96%
CS(=O)(=O)NCCC(=O)NC1(c2ccc(F)cc2)CCCC1,cytotoxicity at 10 µM,-1.1%
Cc1nc(C)c(C)c(N2CCC3(CCOC3)C2)n1 (stereo unspecified),cytotoxicity at 10 µM,-1.31%
Cn1c(Nc2ccc(F)cc2)c(C#N)c(=O)n(C)c1=O,cytotoxicity at 10 µM,1.77%
Cc1ccc(NC(=O)NC(C)c2nc[nH]n2)cc1Cl (stereo unspecified),cytotoxicity at 10 µM,-2.06%
O=C(CNc1cc2c(cc1Cl)OCCCO2)NCc1ccc(F)cc1,cytotoxicity at 10 µM,0.854%
COc1ccc(CCNC(=O)Nc2cc(C)nn2C)cc1,cytotoxicity at 10 µM,-2.87%
CC(NC(=O)N(C)Cc1cnn(C)c1)c1nncn1C (stereo unspecified),cytotoxicity at 10 µM,-3.03%
COc1ccc(CNC(=O)Nc2ccc(CN3CCOC3=O)cc2)cc1,cytotoxicity at 10 µM,-1.44%
COCCCNC(=O)CN(C)Cc1ccc(F)cc1Cl,cytotoxicity at 10 µM,-7.33%
Cc1nc(CNC(=O)NC2CCN(c3ncccn3)CC2)cs1,cytotoxicity at 10 µM,-141%
O=C(c1ccc(=O)[nH]n1)N1CCCC1CCc1ccccc1 (stereo unspecified),cytotoxicity at 10 µM,8.89%
CCN(CC(=O)NC(C)C)C(=O)C(C)(C)c1ccc2c(c1)OCCO2,cytotoxicity at 10 µM,-2.79%
CC(=O)Nc1nc(C(=O)NCCOc2ccccc2F)cs1,cytotoxicity at 10 µM,-6.19%
COc1ccccc1-c1cc(NC(=O)CCS(=O)(=O)C2CCCC2)[nH]n1,cytotoxicity at 10 µM,-123%
COc1c(C)cnc(CNC(=O)CCc2nc3ccccc3[nH]2)c1C,cytotoxicity at 10 µM,-5.27%
CCc1cnc(CN2CCOC(c3nc(C)n[nH]3)C2)o1 (stereo unspecified),cytotoxicity at 10 µM,-4.83%
Cc1cccnc1NC(=O)C1CCN(C(C)C(=O)NC(C)(C)C)CC1 (stereo unspecified),cytotoxicity at 10 µM,3.15%
CCc1cnc(CNC(=O)NC2CCN(C3CCCC3)CC2)s1,cytotoxicity at 10 µM,-1.06%
COc1cccc2c1CCN(C(=O)NCc1nnc3ccccn13)C2,cytotoxicity at 10 µM,0.67%
CC(C)n1cnnc1CN(C)Cc1ccc(CO)o1,cytotoxicity at 10 µM,3.68%
O=C(c1cccc(-c2ccc(F)cc2)c1)N1CCCC(O)(CO)CC1 (stereo unspecified),cytotoxicity at 10 µM,-4.77%
CN1CCCCC1Cc1nc2c(cc1C(N)=O)CCC2 (stereo unspecified),cytotoxicity at 10 µM,-9.55%
COc1ccc(C(=O)N2CCN(C(=O)Cn3nccc3C)CC2)cc1,cytotoxicity at 10 µM,6.88%
CC(NS(C)(=O)=O)C(=O)N(C)Cc1csc(-c2cccs2)n1 (stereo unspecified),cytotoxicity at 10 µM,-0.525%
CCN(CCCN1CCOCC1)C(=O)c1cnn(CC)c1,cytotoxicity at 10 µM,46.6%
O=C1NCCCCC1NC(=O)C1(Oc2ccc(Cl)cc2)CCNCC1 (stereo unspecified),cytotoxicity at 10 µM,-6.21%
O[C@H]1[C@H](n2cc(-c3ccccn3)nn2)c2ccccc2C12CCNCC2,cytotoxicity at 10 µM,-11.5%
COc1cc(N[C@@H](Cc2ccccc2)C(N)=O)ncn1,cytotoxicity at 10 µM,10.1%
Cc1ccc2ncccc2c1CN1CC[C@H](N(C)C)[C@H](CCC(=O)O)C1,cytotoxicity at 10 µM,-148%
O=C1CN(C(=O)c2cc(-c3ccco3)nc3c(Cl)cccc23)CCN1,cytotoxicity at 10 µM,-5.2%
CN(Cc1ccoc1)c1ccc(-c2nccn2C)nn1,cytotoxicity at 10 µM,-5.12%
CCc1ccc2nc(C)cc(C(=O)NC3CCNC3=O)c2c1 (stereo unspecified),cytotoxicity at 10 µM,-4.65%
Cc1ncsc1CN1CC(C)(C2CC2)CC1=O (stereo unspecified),cytotoxicity at 10 µM,0.832%
COCCNC(=O)[C@H]1C[C@@](CC(C)C)(C(=O)O)N(C)[C@H]1c1cccnc1,cytotoxicity at 10 µM,-6.16%
CCc1nc(N2CCCC(O)(CO)CC2)ncc1C (stereo unspecified),cytotoxicity at 10 µM,10.8%
Cc1cc(C(=O)NC(C)C(=O)Nc2cc(F)ccc2C)nc(C)n1 (stereo unspecified),cytotoxicity at 10 µM,-3.71%
Cc1ccc(SCCN(C)C(=O)c2cn(CCN)nn2)cc1,cytotoxicity at 10 µM,-4.7%
CCc1ccc(-c2cn3c(C(=O)NCC(C)C(=O)NC)csc3n2)cc1 (stereo unspecified),cytotoxicity at 10 µM,9.21%
CC(=O)N1CCCC(C(=O)NCc2noc(Cc3ccccc3)n2)C1 (stereo unspecified),cytotoxicity at 10 µM,3.02%
Cc1nnc(NC(=O)N2CCCN(C3CCCC3)CC2)s1,cytotoxicity at 10 µM,-3.16%
Cc1nn(C)cc1-c1ccnc(N(C)Cc2noc(C(C)C)n2)n1,cytotoxicity at 10 µM,1.41%
CNC(=O)C1CCN(c2ncc3c(n2)CCN3c2ccccc2)C1 (stereo unspecified),cytotoxicity at 10 µM,-10.1%
CCSC(C)c1nc(-c2ccc(C)nn2)no1 (stereo unspecified),cytotoxicity at 10 µM,-6.24%
COc1cccc(-c2c[nH]c(C)n2)c1F,cytotoxicity at 10 µM,-3.29%
O=C(Cn1nc2ccccc2n1)N1CCCC(O)(CN2CCCC2)C1 (stereo unspecified),cytotoxicity at 10 µM,-10.4%
Cc1cccc(C2CCCN(C(=O)CN3CCC(C(N)=O)CC3)C2)c1 (stereo unspecified),cytotoxicity at 10 µM,-5.17%
CCCn1ccnc1CN1C[C@@H](NC(C)=O)[C@H](c2ccc(OC)cc2)C1,cytotoxicity at 10 µM,0.344%
CC(C)=CCCC(C)CN1CCC(n2cc(CO)nn2)CC1 (stereo unspecified),cytotoxicity at 10 µM,-6.37%
CCC(=O)c1ccc(OCC(=O)NC(C)c2nnc(C)[nH]2)cc1 (stereo unspecified),cytotoxicity at 10 µM,5.37%
COc1ccc2c(C)c(C(=O)NC3CCOCC3)oc2c1,cytotoxicity at 10 µM,15.2%
O=C(CSc1ccccc1)N1CCc2c(ncnc2N2CCOCC2)C1,cytotoxicity at 10 µM,-7.15%
O=C(c1ncccc1O)N1CCc2c(ncnc2N2CCOCC2)C1,cytotoxicity at 10 µM,-3.99%
CC(C)(O)CCc1cccc(C(=O)N2CCC3(CCOCC3)CC2)c1,cytotoxicity at 10 µM,1.14%
CC(C)c1cc(C(=O)N2CCN(c3ccncc3)CC2)n(C)n1,cytotoxicity at 10 µM,-3.5%
Cc1nccc(-c2ccccc2)c1C(=O)N1CCC2(CN(C)C(=O)O2)C1 (stereo unspecified),cytotoxicity at 10 µM,4.77%
COC[C@@H]1CCCN1C(=O)c1cc(-c2cccc(OC)c2)n[nH]1,cytotoxicity at 10 µM,6.6%
CCNC(=O)[C@@H]1C[C@H](N)CN1c1cc(C(F)(F)F)nc(N2CCCC2)n1,cytotoxicity at 10 µM,-3.97%
CC(C)(C)n1ccc(C(=O)N2CCCC(c3ccc(C(=O)O)cc3)C2)c1 (stereo unspecified),cytotoxicity at 10 µM,1.31%
COc1ccccc1OCc1cc(C(=O)N2CCC(C(C)O)CC2)n[nH]1 (stereo unspecified),cytotoxicity at 10 µM,0.127%
O=C(Nc1ccc(F)cc1)C1CNCCN1C(=O)CCO (stereo unspecified),cytotoxicity at 10 µM,1.93%
O=C(COCc1ccccc1)N1CCC(OCc2cccnc2)CC1,cytotoxicity at 10 µM,4.41%
CC(C)c1cc(NC(=O)c2cccnc2)[nH]n1,cytotoxicity at 10 µM,-4.24%
COC1CCN(C(=O)Nc2cc(C(F)(F)F)c[nH]c2=O)CC1,cytotoxicity at 10 µM,4.1%
COc1cccc(COCC(=O)N2CCCN(CC(N)=O)CC2)c1,cytotoxicity at 10 µM,-7.04%
Cc1cccc(-c2noc(CN3CCOC(Cn4cccn4)C3)n2)c1 (stereo unspecified),cytotoxicity at 10 µM,-3.07%
O=C(CCN1CCOC(Cn2cccn2)C1)NC1CCCCC1 (stereo unspecified),cytotoxicity at 10 µM,-6.28%
Cc1cc(C)n(CC2CCCN2C(=O)c2nccc3ccccc23)n1 (stereo unspecified),cytotoxicity at 10 µM,-7.49%
CCOc1ncccc1C(=O)N1CCCC(c2nncn2C)C1 (stereo unspecified),cytotoxicity at 10 µM,-8.47%
CN(C)[C@@H]1CCN(c2ncc(F)cn2)[C@H]1Cc1ccccc1,cytotoxicity at 10 µM,-1.65%
COCC1CN(Cc2ccc(C)o2)Cc2nnn(C)c21 (stereo unspecified),cytotoxicity at 10 µM,-4.53%
CCN(C)c1ncnc2c1CCN(C(=O)c1ccoc1C)CC2,cytotoxicity at 10 µM,-0.675%
O=C([C@@H]1CCO[C@@H]2CCN(CCc3ccccc3)C[C@@H]21)N1CCCC1,cytotoxicity at 10 µM,-3.06%
COc1c(CNC2(c3noc(C)n3)CCC2)c(C(C)C)nn1C,cytotoxicity at 10 µM,2.08%
N#Cc1cccc(CN2Cc3nccn3CC(COCC3CC3)C2)c1 (stereo unspecified),cytotoxicity at 10 µM,-127%
Cc1nn(C)cc1C(=O)N1C[C@@H]2CC[C@H]1CN(S(=O)(=O)N(C)C)C2,cytotoxicity at 10 µM,19.8%
COCCN1C[C@@H]2CC[C@H]1CN(Cc1ccc3ccccc3n1)C2,cytotoxicity at 10 µM,-11.3%
CC(C)NC(=O)CN(C)CC(=O)Nc1ccnn1C(C)C1CC1 (stereo unspecified),cytotoxicity at 10 µM,-6%
CNc1ccnc(N2C[C@H]3CC[C@@H](C2)N(CCOC)C3=O)n1,cytotoxicity at 10 µM,7.64%
